This is an account of results in ChEMBL document CHEMBL1125724, “Potential anti-AIDS agents. Synthesis and antiviral activity of naphthalenesulfonic acid derivatives against HIV-1 and HIV-2” (1991).

Converted amounts (≈) assume the structure as drawn.

For experiment [1], the system named is MT4. Briefly: Compound was evaluated for inhibitory effect against MT-4 cells of HIV-2 at a concentration of 100(420) ug/mL (uM). It counts as functional, Homo sapiens. Summed up: (§1)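 HIV-2 (ROD strain) infected MT-4 cells at multiplicity of infection 0.02, incubated with a range of compound concentrations for 4 days. Viable cells counted by MTT method. Per-concentration inhibition of virus-induced cytopathogenicity; values are means of two separate experiments.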

The test system of experiment [2] is MT4. Kind of experiment: Compound was evaluated for inhibitory effect against MT-4 cells of HIV-1 at a concentration of 0.8(3.4) ug/mL (uM). The class given is functional, Homo sapiens. In outline: (§2)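 HIV-1 (HTLV-III_B) infected MT-4 cells at multiplicity of infection 0.02, incubated with a range of compound concentrations for 4 days. Viable cells counted by MTT method. Per-concentration inhibition of virus-induced cytopathogenicity; values are means of two separate experiments.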

Experiment [3] has as its system MT4. Briefly: Compound tested for its inhibition of HIV-1 induced cytopathogenicity in MT-4 cells. The settings on record: Homo sapiens, read-out: ED50 (the source's name). The class given is functional. In outline:
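MT-4 cells infected with HIV-1 (HTLV-III_B) at MOI 0.02 and incubated 4 days with a range of compound concentrations. Viable cells were counted by MTT. ED50 is the 50% antiviral dose from inhibition of virus-induced cytopathogenicity, given as the mean of two separate experiments.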
(Protection from cytopathic effect is a common read-out in antiviral testing.)

Experiment [4] has as its target Human immunodeficiency virus type 1 reverse transcriptase (Human immunodeficiency virus 1) (UniProt Q72547). Kind of experiment: Inhibitory dose at a concentration of 2100 uM cell-free HIV-1 Reverse Transcriptase. Summed up:
(§3)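 HIV-1 RT from partially purified, concentrated disrupted virions. Reaction at 37 °C for 30 min in 50 mM Tris-HCl pH 8.4, 2 mM DTT, 100 mM KCl, 10 mM MgCl2, 0.1% Triton X-100, with 1 µCi [methyl-3H]dTTP (30 Ci/mmol) and 0.01 unit poly(rA)·oligo(dT). Stopped with 5% TCA; precipitate collected on glass-fiber filters and counted by liquid scintillation. Experimental variation at most 10%.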

The test system of experiment [5] is MT4. Briefly: Compound tested for its ability to reduce viability of mock-infected MT-4 cells. The class given is functional. The settings on record: Homo sapiens, read-out: CD50 (the source's name). In outline:
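Mock-infected MT-4 cells were incubated 4 days with a range of compound concentrations, and viability was read by MTT. CD50 is the 50% cytotoxic dose from reduced viability, given as the mean of two separate experiments.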

For experiment [6], the target named is Human immunodeficiency virus type 1 reverse transcriptase (Human immunodeficiency virus 1) (UniProt Q72547). Kind of experiment: Compound tested for % inhibition of cell-free HIV-1 Reverse Transcriptase at a concentration of 16.8 uM. In outline:
as §3

Experiment [7] deals with Human immunodeficiency virus 1. Briefly: Compound tested for % inhibition of giant cell formation at a concentration of 420 uM.
Experiment [8] has as its system MT4. Kind of experiment: Compound was evaluated for inhibitory effect against MT-4 cells of HIV-2 at a concentration of 20(84) ug/mL (uM). It counts as functional, Homo sapiens. Summed up:
as §1

Experiment [9] concerns MT4. Kind of experiment: Cell viability at a concentration of 4(16.8) ug/mL (uM). It counts as functional, Homo sapiens.
Experiment [10] deals with MT4. Briefly: Compound was evaluated for inhibitory effect against MT-4 cells of HIV-2 at a concentration of 0.8(3.4) ug/mL (uM). It counts as functional, Homo sapiens. In outline: as §1
In experiment [11] the test system is MT4. Kind of experiment: Compound was evaluated for inhibitory effect against MT-4 cells of HIV-1 at a concentration of 20(84) ug/mL (uM). The class given is functional, Homo sapiens. In outline:
as §2

The test system of experiment [12] is MT4. Kind of experiment: Cell viability at a concentration of 20(84) ug/mL (uM). It counts as functional, Homo sapiens.
Experiment [13] deals with Human immunodeficiency virus type 1 reverse transcriptase (Human immunodeficiency virus 1) (UniProt Q72547). Briefly: Compound tested for % inhibition of cell-free HIV-1 Reverse Transcriptase at a concentration of 84 uM. In outline:
as §3

Experiment [14] has as its system MT4. Briefly: Cell viability at a concentration of 0.8(3.4) ug/mL (uM). The class given is functional, Homo sapiens.
Experiment [15] concerns MT4. Briefly: Cell viability at a concentration of 100(420) ug/mL (uM). It counts as functional, Homo sapiens.
The test system of experiment [16] is MT4. Kind of experiment: Compound was evaluated for inhibitory effect against MT-4 cells of HIV-1 at a concentration of 100(420) ug/mL (uM). It counts as functional, Homo sapiens. Summed up:
as §2

The subject of experiment [17] is MT4. Briefly: Compound tested for its inhibition of HIV-2 induced cytopathogenicity in MT-4 cells. The class given is functional. The settings on record: Homo sapiens, read-out: ED50 (the source's name). Summed up:
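MT-4 cells infected with HIV-2 (ROD) at MOI 0.02 and incubated 4 days with a range of compound concentrations. Viable cells were counted by MTT. ED50 is the dose giving 50% inhibition of virus-induced cytopathogenicity, given as the mean of two separate experiments.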

In experiment [18] the test system is MT4. Briefly: Compound was evaluated for inhibitory effect against MT-4 cells of HIV-2 at a concentration of 4(16.8) ug/mL (uM). It counts as functional, Homo sapiens. In outline: as §1
For experiment [19], the system named is MT4. Briefly: Compound was evaluated for inhibitory effect against MT-4 cells of HIV-1 at a concentration of 20(21.4) ug/mL (uM). It counts as functional, Homo sapiens. Summed up: as §2
The subject of experiment [20] is MT4. Kind of experiment: Cell viability at a concentration of 20(21.4) ug/mL (uM). It counts as functional, Homo sapiens.
Experiment [21] has as its target Human immunodeficiency virus type 1 reverse transcriptase (Human immunodeficiency virus 1) (UniProt Q72547). Kind of experiment: Compound tested for % inhibition of cell-free HIV-1 Reverse Transcriptase at a concentration of 535 uM. In outline:
as §3

For experiment [22] the target is unchanged. Briefly: Compound tested for % inhibition of cell-free HIV-1 Reverse Transcriptase at a concentration of 21.4 uM. Summed up: as §3
Experiment [23] concerns MT4. Briefly: Cell viability at a concentration of 4(4.3) ug/mL (uM). It counts as functional, Homo sapiens.
The test system of experiment [24] is MT4. Briefly: Compound was evaluated for inhibitory effect against MT-4 cells of HIV-2 at a concentration of 100(107) ug/mL (uM). The class given is functional, Homo sapiens. Summed up:
as §1

The subject of experiment [25] is MT4. Kind of experiment: Compound was evaluated for inhibitory effect against MT-4 cells of HIV-1 at a concentration of 4(4.3) ug/mL (uM). The class given is functional, Homo sapiens. In outline:
as §2

In experiment [26] the target is Human immunodeficiency virus type 1 reverse transcriptase (Human immunodeficiency virus 1) (UniProt Q72547). Kind of experiment: Inhibitory dose at a concentration 535 uM cell-free HIV-1 Reverse Transcriptase. In outline:
as §3

Experiment [27] concerns MT4. Kind of experiment: Compound was evaluated for inhibitory effect against MT-4 cells of HIV-1 at a concentration of 0.8(0.9) ug/mL (uM). It counts as functional, Homo sapiens. Summed up:
as §2

Experiment [28] has as its system MT4. Briefly: Compound was evaluated for inhibitory effect against MT-4 cells of HIV-2 at a concentration of 0.8(0.9) ug/mL (uM). It counts as functional, Homo sapiens. In outline:
as §1

The subject of experiment [29] is MT4. Kind of experiment: Compound was evaluated for inhibitory effect against MT-4 cells of HIV-2 at a concentration of 4(4.3) ug/mL (uM). It counts as functional, Homo sapiens. Summed up: as §1
The subject of experiment [30] is MT4. Kind of experiment: Cell viability at a concentration of 0.8(0.9) ug/mL (uM). It counts as functional, Homo sapiens.
For experiment [31], the target named is Human immunodeficiency virus type 1 reverse transcriptase (Human immunodeficiency virus 1) (UniProt Q72547). Briefly: Compound tested for % inhibition of cell-free HIV-1 Reverse Transcriptase at a concentration of 4.3 uM. In outline:
as §3

The test system of experiment [32] is Human immunodeficiency virus 1. Briefly: Compound tested for % inhibition of giant cell formation at a concentration of 107 uM.
The subject of experiment [33] is MT4. Briefly: Compound was evaluated for inhibitory effect against MT-4 cells of HIV-2 at a concentration of 20(21.4) ug/mL (uM). The class given is functional, Homo sapiens. In outline: as §1
The subject of experiment [34] is MT4. Briefly: Cell viability at a concentration of 100(107) ug/mL (uM). It counts as functional, Homo sapiens.
Experiment [35] concerns MT4. Kind of experiment: Compound was evaluated for inhibitory effect against MT-4 cells of HIV-1 at a concentration of 100(107) ug/mL (uM). The class given is functional, Homo sapiens. In outline:
as §2

For orientation: Inhibition means the drop in the measured response relative to a control, in per cent. Higher therefore signals strong suppression. The inhibition is the relative decrease from the control value, in per cent. The low end stands for a response near the control, the high end for a response far below the control. `Nc1cc(S(=O)(=O)O)c2ccccc2c1N`: the Inhibition in [1] is listed as 0%; in experiment [2], 0%; in experiment [8], 0%; in experiment [10], 1%; in experiment [11], 0%; in experiment [16], 0%. The compound further came in with an Inhibition in experiment [18] of 3%. Besides, the EC50 in [3] and in experiment [17] was > 45 µg/mL throughout. Moreover, in experiment [4], the ID50 was > 500 µg/mL. The CC50 in experiment [5] amounted to 45 µg/mL (≈ 189 µM). The inhibition was 2% in [6], 0% in experiment [7] and 1% in [13]. The Cell viability in [9] was determined as 0; in [12] it was 1; in [14], 13; in [15] it was 97.
Consider `O=C(CCCCCCCCCCC(=O)Nc1cc(S(=O)(=O)O)cc2cc(S(=O)(=O)[O-])cc(O)c12)Nc1cc(S(=O)(=O)O)cc2cc(S(=O)(=O)[O-])cc(O)c12.[Na+].[Na+]`, for which the Inhibition in experiment [19] stood at 14%; in experiment [24], 100%; in experiment [25] it was 2%; in [27], 0%; in experiment [28] it was 3%; in experiment [29] it was 3%. The results for the Inhibition in experiment [33] and in experiment [35] were 4% and 100%, respectively. For the same compound, the Cell viability is recorded as 9 in experiment [20], 5 in experiment [23], 4 in experiment [30] and 0 in experiment [34]. The EC50 is 39 µg/mL in experiment [3] and 43 µg/mL in experiment [17]. Also, the inhibition came to 100% in [21], 44% in experiment [22], 15% in experiment [31] and 99% in experiment [32]. For the same compound, the CC50 in [5] was > 100 µg/mL. Moreover, in experiment [26], the ID50 amounted to 160 µg/mL.
